The source made the active and inactive calls. No cut-off for these calls is given here.
Legend:
ASPC1 [1] = assay: Cytotoxicity against human AsPC1 cells after 72 hrs by MTT assay; type: functional, cell-based; conditions: ASPC1, 72 h
Method in brief: (§1)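 Cells seeded at 3x10^5 cells/mL 24 h before assay (HEK293, AsPC-1 in DMEM; Jurkat, W1308 in RPMI-1640; 10% FCS, 2-ME). Tenfold dilutions from […] to 1 nM added; untreated cells as controls. 72 h incubation, MTT 250 µg/ml added for last 6 h, formazan dissolved in DMSO, OD read. IC50 from titration curves; inhibition index = 1 − OD(treated)/OD(control).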

ASPC1 [2] = assay: Induction of apoptosis in human AsPC1 cells assessed as mitochondria depolarization at 200 nM after 72 hrs by Hoechst 33342 and mitotracker red staining based confocal microscopy; type: functional, cell-based
Method in brief: (§2)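 AsPC-1 cells grown overnight on coverslips, then cultured 72 h with compound at various concentrations in complete medium. Hoechst 33342 and MitoTracker Red added for 1 h; cells fixed in 1% paraformaldehyde, mounted in Mowiol, and examined by confocal microscopy for nuclear and mitochondrial morphology.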

Jurkat [3] = assay: Induction of cell cycle arrest in human Jurkat cells assessed as G1/G2 phas e-ratio at 200 nM after 72 hrs by propidium iodide staining based flow cytometry (reference value: 2.7); type: functional
HEK293 [4] = assay: Induction of cell cycle arrest in HEK293 cells assessed as accumulation at G1 phase at 200 nM after 72 hrs by propidium iodide staining based flow cytometry (reference value: 76 +/ 5%); type: functional, Homo sapiens
[5] = Induction of apoptosis in mouse W1308 cells assessed as pre-apoptotic cells level at 200 nM after 48 hrs by 3,3'-dihexyloxacarbocyanine iodide and propidium iodide staining based flow cytometry (reference value: 17%); type: functional
Jurkat [6] = assay: Cytotoxicity against human Jurkat cells after 72 hrs by MTT assay; type: functional, cell-based; method in brief: as §1
Mus musculus [7] = assay: Toxicity in mouse MMTV-Wnt-1 cells implanted C57BL/6 mouse assessed as induction of neurological symptoms at 0.4 mg/kg, iv once weekly for four weeks; type: organism-based; design: dose 0.4 mg/kg, route intravenous; conditions: in vivo
Method in brief: (§3)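 C57BL/6 mice, 6–8 wk, inoculated subcutaneously with Wnt-1 tumor cells in 50 µl PBS into left inguinal fat pad under anesthesia. Treatment started at day 27 in mice with palpable tumors (n=7 per group). Compound in 200 µl saline given i.v. into orbital sinus at days 27, 34, 41, 48; controls received saline. Tumors measured by caliper twice weekly, volume (W²×L)/2. Study ended day 51.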

[8] = (§4) Toxicity in ip dosed C57BL/6 mouse measured after 24 to 48 hrs; type: organism-based; conditions: C57BL/6, mouse, in vivo
Method in brief: (§5)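 Acute toxicity: single doses given i.p. or i.v. to 6–8 wk C57BL/6 mice to determine LD100 and LD50; lethality observed 24–48 h after injection.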

Mus musculus [9] = assay: as §4; type: organism-based; conditions: mouse, in vivo; method in brief: as §5
[10] = Growth inhibition of mouse W1308 cells at 100 uM after 72 hrs by MTT assay; type: functional; conditions: W1308, 72 h, read-out: GI
ASPC1 [11] = assay: Induction of apoptosis in human AsPC1 cells assessed as cell fractionation level at 200 nM after 72 hrs by Hoechst 33342 and mitotracker red staining based confocal microscopy; type: functional; method in brief: as §2
ASPC1 [12] = assay: Induction of cell cycle arrest in human AsPC1 cells assessed as accumulation at G1 phase at 200 nM after 72 hrs by propidium iodide staining based flow cytometry (reference value: 65 +/ 3%); type: functional
ASPC1 [13] = assay: Induction of apoptosis in human AsPC1 cells assessed as double nucleated cells level at 200 nM after 72 hrs by Hoechst 33342 and mitotracker red staining based confocal microscopy; type: functional, cell-based; method in brief: as §2
Mus musculus [14] = assay: Toxicity in C57BL/6 mouse assessed as interphase microtubule de-stabilizing activity by measuring influx of rhodamine in to spleen at 1 mg/kg, iv co-administered with rhodamine B by fluorimetry; type: organism-based; design: dose 1 mg/kg, route intravenous; conditions: in vivo
Method in brief: (§6)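 Intact mice, 6–8 wk, 3 per group; compound dissolved in DMSO at 20 mM, 4 µl diluted into 200 µl saline (1 mg/kg), mixed with 50 µl rhodamine B, single i.v. injection; controls DMSO plus rhodamine B. Killed 4 h later; organs cut, extracted in 0.3N acid in ethanol 2 h at 37 °C, centrifuged, supernatant fluorescence read with 540 nm filter.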

ASPC1 [15] = assay: Induction of cell cycle arrest in human AsPC1 cells assessed as G1/G2 phase ratio at 200 nM after 72 hrs by propidium iodide staining based flow cytometry (reference value: 1.9); type: functional
Jurkat [16] = assay: Induction of cell cycle arrest in human Jurkat cells assessed as accumulation at G1 phase at 200 nM after 72 hrs by propidium iodide staining based flow cytometry (reference value: 72 +/ 4%); type: functional
HEK293 [17] = assay: Induction of apoptosis in HEK293 cells at 200 nM after 72 hrs by propidium iodide staining based flow cytometry (reference value: 3 +/- 1%); type: functional, Homo sapiens
[18] = Inhibition of lamb brain tubulin polymerization assessed as reduction in microtubule assembly by spectrophotometry; design: species or system Ovis aries
Method in brief: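 Tubulin purified from lamb brain by ammonium sulfate fractionation and ion-exchange chromatography. Assembly in 20 mM sodium phosphate, 1 mM EGTA, 10 mM MgCl2, 3.4 M glycerol, 1 mM GTP, pH 6.5, started by warming to 37 °C; turbidity followed at 350 nm over time. Inhibition plotted against ligand:tubulin molar ratio.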

Jurkat [19] = assay: Induction of cell cycle arrest in human Jurkat cells assessed as accumulation at G2/M phase at 200 nM after 72 hrs by propidium iodide staining based flow cytometry (reference value: 27 +/ 2%); type: functional
ASPC1 [20] = assay: Induction of apoptosis in human AsPC1 cells assessed as apoptotic body formation at 200 nM after 72 hrs by Hoechst 33342 and mitotracker red staining based confocal microscopy; type: functional, cell-based; method in brief: as §2
Mus musculus [21] = assay: Toxicity in mouse MMTV-Wnt-1 cells implanted C57BL/6 mouse assessed as induction of behavior changes at 0.4 mg/kg, iv once weekly for four weeks; type: organism-based; design: dose 0.4 mg/kg, route intravenous; conditions: in vivo; method in brief: as §3
Jurkat [22] = assay: Growth inhibition of human Jurkat cells at 100 uM after 72 hrs by MTT assay; type: functional; conditions: read-out: GI
[23] = Induction of apoptosis in mouse W1308 cells 200 nM after 72 hrs by propidium iodide staining based flow cytometry (reference value: 0.3 +/ 0.1); type: functional
Mus musculus [24] = assay: Toxicity in C57BL/6 mouse assessed as interphase microtubule de-stabilizing activity by measuring influx of rhodamine in to heart at 1 mg/kg, iv co-administered with rhodamine B by fluorimetry; type: organism-based; design: dose 1 mg/kg, route intravenous; conditions: in vivo; method in brief: as §6
HEK293 [25] = assay: Induction of cell cycle arrest in HEK293 cells assessed as accumulation at G2/M phase at 200 nM after 72 hrs by propidium iodide staining based flow cytometry (reference value: 21 +/- 2%); type: functional, Homo sapiens
[26] = Cytotoxicity against mouse W1308 cells after 72 hrs by MTT assay; type: functional, cell-based; conditions: W1308, 72 h; method in brief: as §1
[27] = Reduction in blood-brain barrier permeability in […]; type: ADME, tissue-based, C57BL/6, Endothelial cell; design: scale not given: the % may be the effect or the level left; conditions: mouse; method in brief: as §6
Mus musculus [28] = assay: Toxicity in mouse MMTV-Wnt-1 cells implanted C57BL/6 mouse assessed as induction of weight loss at 0.4 mg/kg, iv once weekly for four weeks; type: organism-based; design: dose 0.4 mg/kg, route intravenous; conditions: in vivo; method in brief: as §3
[29] = Induction of apoptosis in mouse W1308 cells assessed as apoptotic cells level at 200 nM after 48 hrs by 3,3'-dihexyloxacarbocyanine iodide and propidium iodide staining based flow cytometry (reference value: 11%); type: functional
ASPC1 [30] = assay: Induction of apoptosis in human AsPC1 cells at 200 nM after 72 hrs by propidium iodide staining based flow cytometry (reference value: 2.2 +/ 0.1%); type: functional
ASPC1 [31] = assay: Induction of cell cycle arrest in human AsPC1 cells assessed as accumulation at G2/M phase at 200 nM after 72 hrs by propidium iodide staining based flow cytometry (reference value: 34 +/ 3%); type: functional
HEK293 [32] = assay: Growth inhibition of HEK293 cells at 100 uM after 72 hrs by MTT assay; type: functional; conditions: Homo sapiens, HEK293, 72 h; read-out: GI
Mus musculus [33] = assay: Toxicity in C57BL/6 mouse assessed as interphase microtubule de-stabilizing activity by measuring leakage of rhodamine through the gut at 1 mg/kg, iv co-administered with rhodamine B by fluorimetry; type: organism-based; design: dose 1 mg/kg, route intravenous; conditions: in vivo; method in brief: as §6
[34] = Induction of cell cycle arrest in mouse W1308 cells assessed as accumulation at G2/M phase at 200 nM after 72 hrs by propidium iodide staining based flow cytometry (reference value: 56 +/ 1%); type: functional
HEK293 [35] = assay: Cytotoxicity against HEK293 cells after 72 hrs by MTT assay; type: functional, cell-based; conditions: Homo sapiens, HEK293, 72 h; method in brief: as §1
Mus musculus [36] = assay: Antitumor activity against mouse MMTV-Wnt-1 cells implanted in C57BL/6 mouse assessed as reduction in tumor volume at 0.4 mg/kg, iv once weekly for four weeks; type: functional, organism-based; design: dose 0.4 mg/kg; method in brief: as §3
HEK293 [37] = assay: Induction of cell cycle arrest in HEK293 cells assessed as G1/G2 phase ratio at 200 nM after 72 hrs by propidium iodide staining based flow cytometry (reference value: 3.6); type: functional, Homo sapiens
[38] = (§7) Toxicity in iv dosed C57BL/6 mouse measured after 24 to 48 hrs; type: organism-based; conditions: C57BL/6, mouse, in vivo; method in brief: as §5
Mus musculus [39] = assay: as §7; type: organism-based; conditions: mouse, in vivo; method in brief: as §5
[40] = Induction of cell cycle arrest in mouse W1308 cells assessed as accumulation at G1 phase at 200 nM after 72 hrs by propidium iodide staining based flow cytometry (reference value: 43 +/ 2%); type: functional
Jurkat [41] = assay: Induction of apoptosis in human Jurkat cells at 200 nM after 72 hrs by propidium iodide staining based flow cytometry (reference value: 0.9 +/ 0.2%); type: functional
ASPC1 [42] = assay: Growth inhibition of human AsPC1 cells at 100 uM after 72 hrs by MTT assay; type: functional; conditions: ASPC1, 72 h, read-out: GI
[43] = Induction of cell cycle arrest in mouse W1308 cells assessed as G1/G2 phase ratio at 200 nM after 72 hrs by propidium iodide staining based flow cytometry (reference value: 0.8); type: functional
ASPC1 [44] = assay: Induction of apoptosis in human AsPC1 cells assessed as mitochondria enlargement at 200 nM after 72 hrs by Hoechst 33342 and mitotracker red staining based confocal microscopy; type: functional, cell-based; method in brief: as §2

COc1cc2c(c(OC)c1OC)-c1cc3cc(CO)oc3cc1[C@@H](NC(C)=O)CC2
IC50 (ASPC1 [1]): < 0.05 µM
Activity (ASPC1 [2]): Active
Ratio (Jurkat [3]): 0.6
Activity (HEK293 [4]): 22%
Activity [5]: 14%
IC50 (Jurkat [6]): < 0.02 µM
Activity (Mus musculus [7]): Non-toxic
LD50 [8]: 0.3 mg/kg
LD100 (Mus musculus [9]): 0.8 mg/kg
inhibition of growth at 100 µM [10]: 60%
Activity (ASPC1 [11]): Active
Activity (ASPC1 [12]): 27%
Activity (ASPC1 [13]): Active
Activity (Mus musculus [14]): Toxic
Ratio (ASPC1 [15]): 0.7
Activity (Jurkat [16]): 34%
Activity (HEK293 [17]): 6%
IC50 [18]: 0.08 molar ratio
Activity (Jurkat [19]): 62%
Activity (ASPC1 [20]): Active
Activity (Mus musculus [21]): Non-toxic
inhibition of growth at 100 µM (Jurkat [22]): 60%
Activity [23]: 2.3%
Activity (Mus musculus [24]): Toxic
Activity (HEK293 [25]): 72%
IC50 [26]: < 0.02 µM
Activity [27]: 40%
Activity (Mus musculus [28]): Non-toxic
Activity [29]: 11%
Activity (ASPC1 [30]): 1.2%
Activity (ASPC1 [31]): 72%
inhibition of growth at 100 µM (HEK293 [32]): 60%
Activity (Mus musculus [33]): Toxic
Activity [34]: 80%
IC50 (HEK293 [35]): < 0.02 µM
growth inhibition (GI) (Mus musculus [36]): Active
Ratio (HEK293 [37]): 0.3
LD50 [38]: 0.8 mg/kg
LD100 (Mus musculus [39]): 2 mg/kg
Activity [40]: 18%
Activity (Jurkat [41]): 2.2%
inhibition of growth at 100 µM (ASPC1 [42]): 60%
Ratio [43]: 0.2
Activity (ASPC1 [44]): Active

COC(=O)CCCCCCCCc1cc2cc3c(cc2o1)[C@@H](NC(C)=O)CCc1cc(OC)c(OC)c(OC)c1-3
IC50 (ASPC1 [1]): > 100 µM
IC50 (Jurkat [6]): > 100 µM
IC50 [26]: > 100 µM
IC50 (HEK293 [35]): > 100 µM

COc1cc2c(c(OC)c1OC)-c1ccc(OC)c(=O)cc1[C@@H](NC(C)=O)CC2 [COLCHICINE]
Activity (Mus musculus [14]): Toxic
Activity (Mus musculus [24]): Toxic
Activity (Mus musculus [33]): Toxic

Source: ChEMBL document CHEMBL3392953, “Synthesis and biological evaluation of furanoallocolchicinoids” (J Med Chem, 2015)
